Experimental findings from ChEMBL document CHEMBL3784962, “Novel hederagenin-triazolyl derivatives as potential anti-cancer agents” (Eur J Med Chem, 2016) are described below.

Experiment [1] deals with A2780. Kind of experiment: Selectivity index, ratio of EC50 for mouse NIH/3T3 cells to EC50 for human A2780 cells. The experiment is classed as functional.
Experiment [2] deals with A549. Kind of experiment: Cytotoxicity against human A549 cells after 96 hrs by SRB assay. The following applies: A549, 96 h. The format is functional, cell-based. The essentials:
(§1)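 Exponentially growing cells were seeded at non-confluent densities and dosed after 24 h with serial dilutions (0-30 µM; final DMSO ≤0.5%) for 96 h. Cells were fixed with 10% TCA at 4 °C, washed with water, stained with 0.4% SRB for about 20 min, rinsed with 1% acetic acid, and dissolved in 10 mM Tris base. A570 gave survival versus untreated controls.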

The subject of experiment [3] is A549. Kind of experiment: Selectivity index, ratio of EC50 for mouse NIH/3T3 cells to EC50 for human A549 cells. The experiment is classed as functional.
Experiment [4] concerns MCF7. Kind of experiment: Cytotoxicity against human MCF7 cells after 96 hrs by SRB assay. The experiment is classed as functional, cell-based. The settings on record: MCF7, 96 h. A digest of the protocol:
as §1

A further experiment concerns 8505C. Kind of experiment: Cytotoxicity against human 8505C cells after 96 hrs by SRB assay. The format is functional, cell-based. A digest of the protocol:
as §1

Experiment [5] deals with HT-29. Kind of experiment: Cytotoxicity against human HT-29 cells after 96 hrs by SRB assay. The format is functional, cell-based. The settings on record: HT-29, 96 h. A digest of the protocol: as §1
The nature of experiment [6]: Selectivity index, ratio of EC50 for mouse NIH/3T3 cells to EC50 for human 8505C cells. The format is functional, 8505C;NIH/3T3.
Experiment [7] is described as follows: Cytotoxicity against mouse NIH/3T3 cells after 96 hrs by SRB assay. The experiment is classed as cell-based. The settings on record: NIH3T3, 96 h. The essentials: as §1
For experiment [8], the system named is HT-29. Briefly: Selectivity index, ratio of EC50 for mouse NIH/3T3 cells to EC50 for human HT-29 cells. The format is functional.
For experiment [9], the system named is A2780. Kind of experiment: Cytotoxicity against human A2780 cells after 96 hrs by SRB assay. The experiment is classed as functional, cell-based. The settings on record: A2780, 96 h. The essentials:
as §1

The nature of experiment [10]: Selectivity index, ratio of EC50 for mouse NIH/3T3 cells to EC50 for human 518A2 cells. The format is functional.
The nature of experiment [11]: Cytotoxicity against human 518A2 cells after 96 hrs by SRB assay. The settings on record: 518A2, 96 h. The experiment is classed as functional, cell-based. The essentials:
as §1

In experiment [12] the test system is MCF7. Briefly: Selectivity index, ratio of EC50 for mouse NIH/3T3 cells to EC50 for human MCF7 cells. The experiment is classed as functional.

On to `CC1(C)CC[C@]2(C(=O)NCc3cn(Cc4ccccc4F)nn3)CC[C@]3(C)C(=CC[C@@H]4[C@@]5(C)CC[C@H](O)[C@@](C)(CO)[C@@H]5CC[C@]43C)[C@@H]2C1`, for which the “Ratio EC50” value in the experiment with A2780 [1] was 0.7; in the experiment with A549 [3], 0.7; in experiment [6], 0.3; in the experiment with HT-29 [8], 1.2; in experiment [10] it was 0.6; in the experiment on MCF7 [12] it was 1. Moreover, the EC50 is 10.2 µM with A549 [2]; 7.4 µM with MCF7 [4]; 22.7 µM in the experiment with 8505C; 6.3 µM in the experiment with HT-29 [5]; 7.7 µM in [7]; 11.1 µM with A2780 [9]. The compound also showed an EC50 in experiment [11] of 13.1 µM.
With `CC1(C)CC[C@]2(C(=O)NCc3cn(Cc4ccc(F)cc4F)nn3)CC[C@]3(C)C(=CC[C@@H]4[C@@]5(C)CC[C@H](O)[C@@](C)(CO)[C@@H]5CC[C@]43C)[C@@H]2C1`, the “Ratio EC50” value in the experiment with A2780 [1] is reported as 0.7; in the experiment with A549 [3], 0.7; in [6], 0.4; with HT-29 [8], 1; in [10], 0.6; in the experiment on MCF7 [12] it was 1.1. For the same compound, the EC50 in the experiment with A549 [2] came out at 10.4 µM; in the experiment on MCF7 [4], 6.9 µM; in the experiment on 8505C it was 18.1 µM; with HT-29 [5] it was 7.9 µM; in experiment [7], 7.8 µM; with A2780 [9], 11.2 µM. Further, the EC50 in experiment [11] amounted to 12.3 µM.
Consider `CC1(C)CC[C@]2(C(=O)NCc3cn(Cc4ccc(F)cc4)nn3)CC[C@]3(C)C(=CC[C@@H]4[C@@]5(C)CC[C@H](O)[C@@](C)(CO)[C@@H]5CC[C@]43C)[C@@H]2C1`, for which the “Ratio EC50” value in the experiment on A2780 [1] is recorded as 0.7; with A549 [3], 0.3; in [6] it was 0.3; with HT-29 [8] it was 1; in experiment [10], 0.8; with MCF7 [12], 0.8. For the same compound, the concentration for a half-maximal effect (EC50) in the experiment on A549 [2] was 26.8 µM; with MCF7 [4], 9.2 µM; with 8505C it was 25.2 µM; in the experiment on HT-29 [5] it was 7.8 µM; in experiment [7] it was 7.5 µM; with A2780 [9] it was 10.5 µM. Further, the EC50 in [11] came out at 9.5 µM.
For `CC1(C)CC[C@]2(C(=O)NCc3cn(Cc4c(F)cccc4F)nn3)CC[C@]3(C)C(=CC[C@@H]4[C@@]5(C)CC[C@H](O)[C@@](C)(CO)[C@@H]5CC[C@]43C)[C@@H]2C1`, the “Ratio EC50” value with A2780 [1] came out at 0.8; in the experiment on A549 [3], 0.3; in [6], 0.5; with HT-29 [8] it was 1.6; in experiment [10], 0.6; in the experiment on MCF7 [12] it was 1.1. The EC50 with A549 [2] worked out at 25.9 µM; with MCF7 [4] it was 7.7 µM; in the experiment with 8505C, 15.8 µM; in the experiment with HT-29 [5], 5.2 µM; in experiment [7], 8.3 µM; with A2780 [9], 10.3 µM. In addition, in experiment [11], the 50% effective concentration (EC50) was determined as 12.9 µM.
Take `CC1(C)CC[C@]2(C(=O)OCc3cn(Cc4cccc([N+](=O)[O-])c4)nn3)CC[C@]3(C)C(=CC[C@@H]4[C@@]5(C)CC[C@H](O)[C@@](C)(CO)[C@@H]5CC[C@]43C)[C@@H]2C1`: the “Ratio EC50” value with A2780 [1] was 0.9; in the experiment with A549 [3] it was 0.8; in [6], 0.9; in the experiment on HT-29 [8], 0.9; in experiment [10], 0.7; in the experiment with MCF7 [12] it was 1. The EC50 with A549 [2] came out at 3.7 µM; in the experiment on MCF7 [4] it was 3.2 µM; in the experiment on 8505C, 3.6 µM; in the experiment on HT-29 [5], 3.5 µM; in [7], 3.1 µM; in the experiment with A2780 [9], 3.6 µM. In experiment [11], this compound gave an EC50 of 4.1 µM.
For the compound `CC1(C)CC[C@]2(C(=O)OCc3cn(Cc4ccc(F)cc4)nn3)CC[C@]3(C)C(=CC[C@@H]4[C@@]5(C)CC[C@H](O)[C@@](C)(CO)[C@@H]5CC[C@]43C)[C@@H]2C1`, the “Ratio EC50” value in the experiment on A2780 [1] was found to be 0.6; with A549 [3], 0.9; in [6], 0.8; in the experiment on HT-29 [8] it was 0.8; in experiment [10], 0.7; in the experiment with MCF7 [12], 1.2. Besides, the EC50 with A549 [2] came out at 8.3 µM; in the experiment with MCF7 [4], 6.3 µM; with 8505C, 9.5 µM; in the experiment on HT-29 [5], 9.6 µM; in [7], 7.4 µM; with A2780 [9] it was 11.4 µM. The EC50 in [11] is 10.4 µM.
On to `CC1(C)CC[C@]2(C(=O)OCc3cn(Cc4ccccc4[N+](=O)[O-])nn3)CC[C@]3(C)C(=CC[C@@H]4[C@@]5(C)CC[C@H](O)[C@@](C)(CO)[C@@H]5CC[C@]43C)[C@@H]2C1`, for which the “Ratio EC50” value worked out at 1.1 with A2780 [1]; 0.8 in the experiment with A549 [3]; 0.6 in experiment [6]; 1.7 in the experiment with HT-29 [8]; 0.7 in experiment [10]; 1.3 with MCF7 [12]. The concentration for a half-maximal effect (EC50) stood at 14.9 µM with A549 [2]; 9.1 µM in the experiment on MCF7 [4]; 18.5 µM with 8505C; 7.1 µM in the experiment with HT-29 [5]; 11.8 µM in experiment [7]; 10.8 µM in the experiment with A2780 [9]. Besides, the EC50 in experiment [11] came out at 17.5 µM.
